We go through seven compounds from ChEMBL document CHEMBL2150944, “Antimalarial activity of pyrroloiminoquinones from the Australian marine sponge Zyzzya sp” (J Med Chem, 2012).

Structures can show the parent of a compound that is named as a salt. Active and inactive are the calls of the source. The rule behind the calls is not given here.

The target in series [1] is DNA topoisomerase 2-alpha (Homo sapiens) (UniProt P11388). Nature of the series: Inhibition of topoisomerase 2 by decatenation assay.
For another series, the system named is XRS6. The series can be described thus: Cytotoxicity against Chinese hamster Xrs-6 cells. The class given is cell-based. Conditions: Cricetulus griseus.
The subject of the next series is HCT-116. The series can be described thus: Cytotoxicity against human HCT116 cells. It counts as functional, cell-based.
Series [2] is described as follows: Selectivity index, ratio of IC50 for human HEK293 cells to IC50 for chloroquine-resistant Plasmodium falciparum Dd2. The note with it: read-out: Ratio IC50. The class given is toxicity, cell-based.
The subject of another series is HEK293. Nature of the series: Cytotoxicity against human HEK293 cells assessed as growth inhibition after 72 hrs by Alamar blue assay. It counts as cell-based. Conditions: HEK293, 72 h. A digest of the protocol:
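HEK293 adherent cells (3000/well) were incubated with compound for 72 h at 37 °C and 5% CO2. Medium was removed, then 10% Alamar Blue was added for 5−6 h. Fluorescence was read at ex 535/em 590 nm. Inhibition was normalised to DMSO and 10 μM puromycin controls. IC50 came from nonlinear variable-slope regression of % inhibition against log dose.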
In general terms: Resazurin is reduced to fluorescent resorufin, in cell work by metabolically active cells.

For series [3], the system named is Plasmodium falciparum. Nature of the series: Antimalarial activity against chloroquine-sensitive Plasmodium falciparum 3D7 assessed as growth inhibition after 72 hrs by DAPI staining. It counts as functional, organism-based. Conditions: 3D7, 72 h. A digest of the protocol:
(§1)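 P. falciparum 3D7 or Dd2 at 2% or 3% parasitemia, 0.3% hematocrit, exposed 72 h at 37 °C, 5% CO2. Staining with DAPI plus saponin and Triton X-100, 5 h at room temperature in the dark, then confocal imaging and automated counting of parasite spots. Percent inhibition is calculated against DMSO and 2 μM artemisinin controls.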

The test system of series [4] is Plasmodium falciparum. The series can be described thus: Antimalarial activity against chloroquine-resistant Plasmodium falciparum Dd2 assessed as growth inhibition after 72 hrs by DAPI staining. The class given is functional, organism-based. Conditions: Dd2, 72 h. A digest of the protocol: as §1
Series [5] can be described thus: Selectivity index, ratio of IC50 for human HEK293 cells to IC50 for chloroquine-sensitive Plasmodium falciparum 3D7. The class given is toxicity, cell-based. The note with it: read-out: Ratio IC50.
Series [6] concerns Plasmodium falciparum. The series can be described thus: Antimalarial activity against chloroquine-sensitive Plasmodium falciparum 3D7 ring stage assessed as growth inhibition upto 360 nM after 10 hrs by [3H]-hypoxanthine incorporation assay. The class given is functional, organism-based. A digest of the protocol:
(§2)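 Synchronous 3D7 rings (~10−16 h post-invasion) or trophozoites (~24−30 h post-invasion) were used at 0.5% parasitemia and 5% hematocrit. Cultures were exposed to compound or 0.04% DMSO vehicle for 4, 6 or 10 h, then washed. Triplicate wells received 0.5 μCi 3H-hypoxanthine, and incorporation was counted after ~48−72 h. Results are % growth versus matched vehicle controls, from ≥2 independent experiments.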

Series [7] concerns Plasmodium falciparum. The series can be described thus: Antimalarial activity against chloroquine-sensitive Plasmodium falciparum 3D7 trophozoite stage assessed as growth inhibition at 180 nM after 10 hrs by [3H]-hypoxanthine incorporation assay. The class given is functional, organism-based. A digest of the protocol:
as §2

Series [8] deals with Plasmodium berghei. The series can be described thus: Antimalarial activity against chloroquine-sensitive Plasmodium berghei ANKA infected in Swiss albino mouse assessed as suppression of parasitemia at 8 mg/kg/day, ip measured on day 1 post infection by Giemsa staining relative to control. It counts as functional. Conditions: route intraperitoneal.
Series [9] can be described thus: Half life in mouse liver microsomes at 1 uM after 60 mins. It counts as ADME, Microsome. A digest of the protocol: (§3)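 1 μM compound incubated at 37 °C with human or mouse liver microsomes (0.4 mg/mL protein) in 0.1 M phosphate pH 7.4. Reaction started with an NADPH-regenerating system plus MgCl2 and quenched with ice-cold acetonitrile at time points up to 60 min. Parent loss is followed by LC−MS and fitted to exponential decay, giving half-life and in vitro CLint.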

Series [10] is described as follows: Plasma concentration in Swiss mouse at 8 mg/kg, sc administered as suspension measured 1 hr post dose. The arrangement: dose 8 mg/kg, route subcutaneous. It counts as ADME, organism-based. A digest of the protocol:
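Nonfasted male Swiss outbred mice (26−34 g) received a nominal 8 mg/kg subcutaneously into the dorsal skinfold. The compound was given as a suspension in saline vehicle containing 5−7% DMSO. Blood was taken by cardiac puncture under isoflurane at 0.25, 1 or 4 h, with n = 2 mice per time point, into stabilizer-containing heparinized tubes. Plasma was acetonitrile-precipitated and quantified by UPLC−MS.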

The test system of series [11] is Plasmodium berghei. The series can be described thus: Antimalarial activity against chloroquine-sensitive Plasmodium berghei ANKA infected in Swiss albino mouse assessed as suppression of parasitemia at 8 mg/kg/day, ip measured on day 3 post infection by Giemsa staining relative to control. The note with it: route intraperitoneal. The class given is functional.

Series [12] in a line: Toxicity in Swiss albino mouse for 4 days. The class given is organism-based. The note with it: in vivo. A digest of the protocol:
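Healthy mice dosed subcutaneously daily for 4 consecutive days, compound in Tween 80/ethanol (7/3 v/v) diluted 10-fold in distilled water (~0.2 mL). Mice are assessed before and after dosing for weight loss >10%, ruffled coat, shaking, severe pallor, reduced activity and behaviour changes.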

Series [13] in a line: Intrinsic clearance in human liver microsomes assessed as per mg of protein at 1 uM after 60 mins. It counts as ADME, Microsome. Conditions: read-out: CLH. A digest of the protocol: as §3
A general note: Liver microsomes are vesicles of endoplasmic reticulum, rich in cytochrome P450 enzymes.

Series [14] deals with Plasmodium berghei. Nature of the series: Antimalarial activity against chloroquine-sensitive Plasmodium berghei ANKA infected in Swiss albino mouse assessed as suppression of parasitemia at 8 mg/kg/day, ip measured on day 4 post infection by Giemsa staining relative to control. Conditions: route intraperitoneal. The class given is functional.
The nature of series [15]: Half life in human liver microsomes at 1 uM after 60 mins. The class given is ADME, Microsome. A digest of the protocol: as §3
The nature of series [16]: Intrinsic clearance in mouse liver microsomes assessed as per mg of protein at 1 uM after 60 mins. It counts as ADME, Microsome. Conditions: read-out: CLH. A digest of the protocol:
as §3

Series [17] has as its system Plasmodium berghei. Nature of the series: Antimalarial activity against chloroquine-sensitive Plasmodium berghei ANKA infected in Swiss albino mouse assessed as suppression of parasitemia at 8 mg/kg/day, ip measured on day 2 post infection by Giemsa staining relative to control. It counts as functional. The note with it: route intraperitoneal.
The test system of series [18] is Plasmodium falciparum. The series can be described thus: Antimalarial activity against chloroquine-sensitive Plasmodium falciparum 3D7 trophozoite stage assessed as growth inhibition at 360 nM after 10 hrs by [3H]-hypoxanthine incorporation assay. It counts as functional, organism-based. A digest of the protocol: as §2
In series [19] the test system is Plasmodium falciparum. Nature of the series: Antimalarial activity against chloroquine-sensitive Plasmodium falciparum 3D7 ring stage assessed as growth inhibition at 204 nM after 10 hrs by [3H]-hypoxanthine incorporation assay. The class given is functional, organism-based. A digest of the protocol:
(§4)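 Synchronous 3D7 rings (~10−16 h post-invasion) or trophozoites (~24−30 h post-invasion), 0.5% parasitemia, 5% hematocrit, exposed 4, 6 or 10 h to compound or 0.04% DMSO vehicle. Cultures are washed, plated in triplicate with 0.5 μCi 3H-hypoxanthine, and incorporation is counted after ~48−72 h. Percent growth is relative to matched vehicle controls, from at least two independent experiments.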

For series [20], the system named is Plasmodium falciparum. Nature of the series: Antimalarial activity against chloroquine-sensitive Plasmodium falciparum 3D7 trophozoite stage assessed as growth inhibition at 408 nM after 10 hrs by [3H]-hypoxanthine incorporation assay. The class given is functional, organism-based. A digest of the protocol: as §4
In series [21] the test system is Plasmodium falciparum. The series can be described thus: Antimalarial activity against chloroquine-sensitive Plasmodium falciparum 3D7 trophozoite stage assessed as growth inhibition at 204 nM after 10 hrs by [3H]-hypoxanthine incorporation assay. It counts as functional, organism-based. A digest of the protocol:
as §4

In series [22] the test system is Plasmodium falciparum. Nature of the series: Antimalarial activity against chloroquine-sensitive Plasmodium falciparum 3D7 ring stage assessed as growth inhibition at 408 nM after 10 hrs by [3H]-hypoxanthine incorporation assay. It counts as functional, organism-based. A digest of the protocol: as §4

Sequence of DNA topoisomerase 2-alpha (Homo sapiens) (P11388 whole entry): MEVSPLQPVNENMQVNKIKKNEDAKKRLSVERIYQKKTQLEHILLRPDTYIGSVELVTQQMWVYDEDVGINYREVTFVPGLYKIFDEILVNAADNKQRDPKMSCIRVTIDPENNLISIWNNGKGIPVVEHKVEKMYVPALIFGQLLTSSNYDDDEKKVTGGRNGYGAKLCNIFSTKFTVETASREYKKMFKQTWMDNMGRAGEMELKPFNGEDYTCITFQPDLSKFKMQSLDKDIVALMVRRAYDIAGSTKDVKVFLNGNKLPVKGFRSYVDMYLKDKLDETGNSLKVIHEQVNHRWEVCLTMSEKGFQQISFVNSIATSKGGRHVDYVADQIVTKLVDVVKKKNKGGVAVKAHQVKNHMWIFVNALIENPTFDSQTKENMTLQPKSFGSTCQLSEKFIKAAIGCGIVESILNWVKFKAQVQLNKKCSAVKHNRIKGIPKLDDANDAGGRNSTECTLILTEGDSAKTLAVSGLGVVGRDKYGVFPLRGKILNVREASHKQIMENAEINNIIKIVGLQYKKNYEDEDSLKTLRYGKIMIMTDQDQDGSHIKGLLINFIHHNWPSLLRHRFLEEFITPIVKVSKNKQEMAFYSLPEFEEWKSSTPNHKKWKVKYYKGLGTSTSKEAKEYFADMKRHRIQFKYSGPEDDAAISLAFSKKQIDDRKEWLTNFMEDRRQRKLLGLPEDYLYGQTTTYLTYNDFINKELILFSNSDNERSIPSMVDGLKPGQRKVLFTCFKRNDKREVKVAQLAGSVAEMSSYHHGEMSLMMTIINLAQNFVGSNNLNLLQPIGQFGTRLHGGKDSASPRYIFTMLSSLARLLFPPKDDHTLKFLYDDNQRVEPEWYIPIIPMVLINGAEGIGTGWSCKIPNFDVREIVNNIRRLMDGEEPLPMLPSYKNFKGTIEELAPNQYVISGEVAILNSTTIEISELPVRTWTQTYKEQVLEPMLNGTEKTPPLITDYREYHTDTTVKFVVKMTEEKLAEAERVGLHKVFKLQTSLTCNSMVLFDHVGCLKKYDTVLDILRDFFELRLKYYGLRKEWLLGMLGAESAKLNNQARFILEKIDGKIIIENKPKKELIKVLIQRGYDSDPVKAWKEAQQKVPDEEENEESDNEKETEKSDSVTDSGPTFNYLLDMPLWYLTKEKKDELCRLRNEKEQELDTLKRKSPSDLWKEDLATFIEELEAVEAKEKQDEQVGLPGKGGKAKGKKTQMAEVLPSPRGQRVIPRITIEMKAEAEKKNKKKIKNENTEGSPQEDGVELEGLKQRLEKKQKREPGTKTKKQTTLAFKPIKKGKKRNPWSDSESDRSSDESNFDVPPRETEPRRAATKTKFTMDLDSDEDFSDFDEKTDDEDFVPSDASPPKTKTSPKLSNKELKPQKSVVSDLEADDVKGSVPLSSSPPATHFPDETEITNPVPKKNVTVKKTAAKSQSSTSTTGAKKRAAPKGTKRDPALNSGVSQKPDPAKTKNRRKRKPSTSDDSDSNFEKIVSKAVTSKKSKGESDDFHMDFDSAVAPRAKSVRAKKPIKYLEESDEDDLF

For `O=C1C(NC2Cc3cc(Br)c(O)cc3S2)=CC2=NCCc3c[nH]c1c32` (stereo not given) [MAKALUVAMINE F], the IC90 (as a rule, the concentration at which the effect reaches the 90% level) in series [1] came out at 25 µM. For the same compound, the IC50 (as a rule, the midpoint of a concentration-inhibition curve) in the series on XRS6 was 0.08 µM; in the series on HCT-116, above 0.17 µM.
Turning to `Cn1cc2c3c1C(=O)C(NCCc1ccc(O)cc1)=CC3=NCC2` [MAKALUVAMINE K TFA SALT], the selectivity ratio in [2] stood at 4; in [5], 3. Moreover, the IC50 in the series with HEK293 came to 1.1 µM; in the series on Plasmodium falciparum [3], 0.396 µM; in the series on Plasmodium falciparum [4], 0.3 µM.
Consider `Cn1cc2c3c1C(=O)C(N/C=C/c1ccc(O)cc1)=CC3=[N+](C)CC2.O=C([O-])C(F)(F)F` [MAKALUVAMINE G], for which the selectivity ratio in series [2] is 51; in series [5] it was 55. The “growth inhibition (GI)” value in the series with Plasmodium falciparum [6] is “inactive”. For the same compound, the IC50 in the series on HEK293 was found to be 2 µM; with Plasmodium falciparum [3], 0.036 µM; in the series on Plasmodium falciparum [4], 0.039 µM. Besides, the “growth inhibition (GI)” value in the series with Plasmodium falciparum [7] and in the series with Plasmodium falciparum [18] was “Active” in each case. For the same compound, the Activity in the series with Plasmodium berghei [8] is reported as 10%; in the series with Plasmodium berghei [11] it was 47%; in the series on Plasmodium berghei [14] it was 48%; with Plasmodium berghei [17], 35%. In addition, the figures for the half-life at 1 µM in series [9] and in series [15] were 7.4 min and 8.8 min, respectively. In series [10], this compound displayed a concentration at 1 h below 0.04 µM. Also, the MTD at 96 h in series [12] is 8 mg/kg/day. Besides, the microsomal CLint at 1 µM was found to be 197 µL/min/mg in series [13] and 235 µL/min/mg in series [16].
As for `Cn1cc2c3c1C(=O)c1[nH]cc(-c4ccc(O)cc4)c1C3=[N+](C)CC2` [TSITSIKAMMAMINE C TRIFLUROACETATE], the selectivity ratio in [2] was 200; in series [5], 276. The IC50 in the series with HEK293 was 3.6 µM; in the series with Plasmodium falciparum [3], 0.013 µM; with Plasmodium falciparum [4], 0.018 µM. Also, the “growth inhibition (GI)” value in the series with Plasmodium falciparum [19], in the series on Plasmodium falciparum [20], in the series with Plasmodium falciparum [21] and with Plasmodium falciparum [22] was “Active” each time.
On to `C[N+]1=C2C=C(N/C=C/c3ccc(O)cc3)C(=O)c3[nH]cc(c32)CC1` [MAKALUVAMINE L], for which the selectivity ratio in series [2] was 66; in series [5], 35. For the same compound, the IC50 with HEK293 was 1.4 µM; in the series with Plasmodium falciparum [3] it was 0.04 µM; with Plasmodium falciparum [4] it was 0.021 µM.
In the case of `Cn1cc2ccnc3c2c1C(=O)C(N)=C3` [MAKALUVAMINE B], the IC50 in the series with XRS6 is 0.08 µM; with HCT-116, above 0.17 µM.
In the case of `Cn1cc2c3c1C(=O)C(N)=CC3=NCC2` [MAKALUVAMINE A], in series [1], the IC90 was found to be 41 µM. Further, the 50% inhibitory concentration (IC50) in the series with XRS6 was 0.08 µM; in the series on HCT-116 it was above 0.17 µM.
